# Measurements gathered from unrelated publications.
# Compare with care: the assays were run in different laboratories.
# Target: Cyclin-dependent kinase 16 (CDK16, Homo sapiens, UniProt Q00536)
SMILES,effect on,technique,concentration,remaining binding [%]
CSc1cccnc1N1CCN(Cc2nc3ccccc3[nH]2)CC1,cell-free assay,competition with immobilised ligand,1 µM,81
O=C(c1ccc(Nc2ncc(Cl)c(-c3cc4ccccc4s3)n2)cc1)N1CCC(N2CCCC2)CC1,binding,competition with immobilised ligand,1 µM,0.7
C[C@H]1CCN(c2nccc(-c3cnn4ncccc34)n2)C1,binding,,1 µM,95
CCN1CCN(Cc2ccc(C(=O)Nc3ccc(C)c(Oc4ccc5c(c4)CC(=O)N5)c3)cc2C(F)(F)F)CC1,binding,competition with immobilised ligand,1 µM,100
CNC(=O)[C@@H]1CC[C@@H](n2c(-c3ccc4cnccc4c3)nc3ccc(C(=O)NCc4cccc(C(N)=O)c4)cc32)C1,binding,competition with immobilised ligand,1 µM,100
Cc1nc(N2CC[C@@H](O)C2)ncc1-c1cc(C(F)(F)F)cc2[nH]ncc12,binding,competition with immobilised ligand,1 µM,75
O=C(c1ccc(Nc2nccc(-c3cc4ccccc4s3)n2)cc1)N1CCC(N2CCCC2)CC1,binding,competition with immobilised ligand,1 µM,58
COc1cnc(Nc2cccc(S(N)(=O)=O)c2)nc1N1CCN(c2ccccc2)C(=O)C1,binding,competition with immobilised ligand,1 µM,92
CN(c1ccnc(CNc2nc(Nc3ccc4c(c3)CC(=O)N4)ncc2C(F)(F)F)n1)S(C)(=O)=O,cell-free assay,competition with immobilised ligand,1 µM,82
C[C@@H]1CN(c2ccc3ncc(-c4ccc5[nH]nc(C6CC6)c5c4)n3n2)C[C@H](C)O1,binding,competition with immobilised ligand,50 nM,98
N[C@H]1CCN(c2nccc(-c3cnn4ncccc34)n2)C1,binding,,1 µM,100
O=C(O)[C@@H]1[C@@H](Cn2nnc3ccccc3c2=O)CC[C@H]1C(=O)c1ccc(OCCC2CCOCC2)cc1,cell-free assay,competition with immobilised ligand,1 µM,100
O=C(NCC1CCOCC1)c1n[nH]cc1NC(=O)c1c(F)cccc1F,binding,competition with immobilised ligand,1 µM,57
Cc1noc([C@H]2C[C@@H](c3ccc(C(F)(F)F)cc3)CN(C(=O)N3CCS(=O)(=O)C3)C2)n1,cell-free assay,competition with immobilised ligand,1 µM,100
Cc1cnn2ncc(-c3ccnc(N(C)C)n3)c2c1,binding,,1 µM,100
C=CC(=O)N1CCC(C(=O)NCC(=O)N2CCN(c3nc(-c4cnc(N)nc4C(F)F)nc(N4CCOCC4)n3)CC2)CC1,binding,competition with immobilised ligand,1 µM,100
CC1CCCN1c1nccc(-c2cnn3ncccc23)n1 (stereo not shown),binding,,1 µM,100
CS(=O)(=O)NCC[C@H](NC(=O)c1cncc2c1cnn2-c1ccc(F)cc1)c1ccnc(S(C)(=O)=O)c1,cell-free assay,competition with immobilised ligand,1 µM,100
FC(F)(F)Oc1cccc(-c2cnc3ccc(-c4ccncc4)nn23)c1,cell-free assay,competition with immobilised ligand,5 µM,53
Cc1c(NC(=O)c2cc(C(N)=O)nc3cc(F)ccc23)c(C(F)(F)F)nn1Cc1ccc(C(C)(C)C)cc1,cell-free assay,competition with immobilised ligand,1 µM,100
CN(C)c1nccc(-c2cnn3ncccc23)n1,binding,,1 µM,100
c1ccc(N2CCN(Cc3nc4ccccc4[nH]3)CC2)nc1,binding,competition with immobilised ligand,1 µM,100
O=C(c1ccc(Nc2ncc(Cl)c(-c3ccc(Cl)s3)n2)cc1)N1CCC(N2CCCC2)CC1,binding,competition with immobilised ligand,1 µM,0.2
CN(C)c1nccc(-c2cnc3ncccn23)n1,binding,,1 µM,73
C[C@@H](c1ccc(-n2cnc3c(N)ncnc32)cc1)N1CCc2nn(C)c(Cc3ccccc3)c2C1=O,binding,competition with immobilised ligand,0.1 µM,67
